ChEMBL document CHEMBL1671644, “Inhibition of human immunodeficiency virus type 1 infection by the candidate microbicide dapivirine, a nonnucleoside reverse transcriptase inhibitor” (Antimicrob Agents Chemother, 2009)

Key:
Type in all cases: functional
[1] = tested on: Human immunodeficiency virus 1; assay: Antiviral activity against HIV-1 subtype CRF05_DF V022824 harboring NNRTI V106I mutant infected in human MT4 cells assessed as inhibition of viral replication relative to HIV-1 3B
Outline: (§1)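 MT-4 cells (3 x 10^4/well) infected with site-directed mutants or recombinant clinical isolates (200 TCID50/well) with drug, cultured 3 to 5 days. Viability read by MTT colorimetric antivirogram assay. IC50 by nonlinear regression; fold change = IC50 for the test isolate / IC50 for wild-type HIV-1 IIIB tested in parallel (mean or median).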

[2] = tested on: Human immunodeficiency virus 1; assay: Antiviral activity against HIV-1 subtype CRF01_AE V029525 infected in human MT4 cells assessed as inhibition of viral replication relative to HIV-1 3B
Outline: (§2)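 Recombinant clinical HIV-1 isolates (200 TCID50/well) were tested in MT-4 cells (3 x 10^4/well) over 3–5 days, with an MTT viability read-out. IC50 was fitted by nonlinear regression. Fold change is the isolate IC50 divided by the HIV-1IIIB IC50, tested in parallel.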

[3] = tested on: Human immunodeficiency virus 1; assay: Antiviral activity against HIV-1 SM051 harboring NNTRI 100I and 103N mutant infected in human MT4 cells assessed as inhibition of viral replication relative to HIV-1 3B; outline: as §1
[4] = tested on: Human immunodeficiency virus 1; assay: Antiviral activity against HIV-1 subtype H V029523 harboring NNRTI K101Q and V179I mutant infected in human MT4 cells assessed as inhibition of viral replication relative to HIV-1 3B; outline: as §1
[5] = tested on: Human immunodeficiency virus 1; assay: Antiviral activity against HIV-1 subtype O V029524 harboring NNRTI A98G, V179E and Y181C mutant infected in human MT4 cells assessed as inhibition of viral replication relative to HIV-1 3B; outline: as §1
[6] = tested on: Human immunodeficiency virus 1; assay: Antiviral activity against HIV-1 subtype D V022819 infected in human MT4 cells assessed as inhibition of viral replication relative to HIV-1 3B; outline: as §1
[7] = tested on: Human immunodeficiency virus 1; assay: Antiviral activity against HIV-1 SM024 harboring NNTRI 190A mutant infected in human MT4 cells assessed as inhibition of viral replication relative to HIV-1 3B; outline: as §1
[8] = tested on: Human immunodeficiency virus 1; assay: Antiviral activity against HIV-1 SM012 harboring NNTRI 108I mutant infected in human MT4 cells assessed as inhibition of viral replication relative to HIV-1 3B; outline: as §1
[9] = tested on: Human immunodeficiency virus 1; assay: Antiviral activity against HIV-1 SM052 harboring NNTRI 101E and 103N mutant infected in human MT4 cells assessed as inhibition of viral replication relative to HIV-1 3B; outline: as §1
[10] = tested on: Human immunodeficiency virus 1; assay: Antiviral activity against HIV-1 SM002 harboring NNTRI 181C mutant infected in human MT4 cells assessed as inhibition of viral replication relative to HIV-1 3B; outline: as §1
[11] = tested on: Human immunodeficiency virus 1; assay: Antiviral activity against HIV-1 subtype H V022827 harboring NNRTI V179I mutant infected in human MT4 cells assessed as inhibition of viral replication relative to HIV-1 3B; outline: as §1
[12] = tested on: Human immunodeficiency virus 1; assay: Antiviral activity against HIV-1 subtype B V022810 harboring NNRTI A98S andK101R mutant infected in human MT4 cells assessed as inhibition of viral replication relative to HIV-1 3B; outline: as §1
[13] = tested on: Human immunodeficiency virus 1; assay: Antiviral activity against HIV-1 subtype B V022814 infected in human MT4 cells assessed as inhibition of viral replication relative to HIV-1 3B; outline: as §1
[14] = tested on: Human immunodeficiency virus 1; assay: Antiviral activity against HIV-1 SM058 harboring NNTRI 227L and 106A mutant infected in human MT4 cells assessed as inhibition of viral replication relative to HIV-1 3B; outline: as §1
[15] = tested on: Human immunodeficiency virus 1; assay: Antiviral activity against HIV-1 subtype B V022809 infected in human MT4 cells assessed as inhibition of viral replication relative to HIV-1 3B; outline: as §1
[16] = tested on: Human immunodeficiency virus 1; assay: Antiviral activity against HIV-1 SM034 harboring NNTRI 188L mutant infected in human MT4 cells assessed as inhibition of viral replication relative to HIV-1 3B; outline: as §1
[17] = tested on: Human immunodeficiency virus 1; assay: Antiviral activity against HIV-1 subtype B V022811 infected in human MT4 cells assessed as inhibition of viral replication relative to HIV-1 3B; outline: as §2
[18] = tested on: Human immunodeficiency virus 1; assay: Antiviral activity against HIV-1 subtype D V022818 infected in human MT4 cells assessed as inhibition of viral replication relative to HIV-1 3B; outline: as §1
[19] = tested on: Human immunodeficiency virus 1; assay: Antiviral activity against HIV-1 SM030 harboring NNTRI 100I mutant infected in human MT4 cells assessed as inhibition of viral replication relative to HIV-1 3B; outline: as §1
[20] = tested on: Human immunodeficiency virus 1; assay: Antiviral activity against HIV-1 subtype B V022807 infected in human MT4 cells assessed as inhibition of viral replication relative to HIV-1 3B; outline: as §2
[21] = tested on: Human immunodeficiency virus 1; assay: Antiviral activity against HIV-1 subtype CRF02_AG V022830 infected in human MT4 cells assessed as inhibition of viral replication relative to HIV-1 3B; outline: as §1
[22] = tested on: Human immunodeficiency virus 1; assay: Antiviral activity against HIV-1 subtype C V022816 infected in human MT4 cells assessed as inhibition of viral replication relative to HIV-1 3B; outline: as §2
[23] = tested on: Human immunodeficiency virus 1; assay: Antiviral activity against HIV-1 subtype CRF05_DF V022823 infected in human MT4 cells assessed as inhibition of viral replication relative to HIV-1 3B; outline: as §1
[24] = tested on: Human immunodeficiency virus 1; assay: Antiviral activity against HIV-1 subtype B V022815 infected in human MT4 cells assessed as inhibition of viral replication relative to HIV-1 3B; outline: as §2
[25] = tested on: Human immunodeficiency virus 1; assay: Antiviral activity against HIV-1 subtype CRF02_AG V022826 infected in human MT4 cells assessed as inhibition of viral replication relative to HIV-1 3B; outline: as §1
[26] = tested on: Human immunodeficiency virus 1; assay: Antiviral activity against HIV-1 subtype CRF01_AE V022822 infected in human MT4 cells assessed as inhibition of viral replication relative to HIV-1 3B; outline: as §1
[27] = tested on: Human immunodeficiency virus 1; assay: Antiviral activity against HIV-1 subtype D V022832 infected in human MT4 cells assessed as inhibition of viral replication relative to HIV-1 3B; outline: as §1
[28] = tested on: Human immunodeficiency virus 1; assay: Antiviral activity against HIV-1 subtype CRF01_AE V022821 infected in human MT4 cells assessed as inhibition of viral replication relative to HIV-1 3B; outline: as §2
[29] = tested on: Human immunodeficiency virus 1; assay: Antiviral activity against HIV-1 subtype CRF01_AE V029521 infected in human MT4 cells assessed as inhibition of viral replication relative to HIV-1 3B; outline: as §2
[30] = tested on: Human immunodeficiency virus 1; assay: Antiviral activity against HIV-1 SM007 harboring NNTRI 103N mutant infected in human MT4 cells assessed as inhibition of viral replication relative to HIV-1 3B; outline: as §1
[31] = tested on: Human immunodeficiency virus 1; assay: Antiviral activity against HIV-1 subtype CRF02_AG V022808 infected in human MT4 cells assessed as inhibition of viral replication relative to HIV-1 3B; outline: as §1
[32] = tested on: Human immunodeficiency virus 1; assay: Antiviral activity against HIV-1 subtype C V022829 infected in human MT4 cells assessed as inhibition of viral replication relative to HIV-1 3B; outline: as §1
[33] = tested on: Human immunodeficiency virus 1; assay: Antiviral activity against HIV-1 subtype B V022812 harboring NNRTI V179I mutant infected in human MT4 cells assessed as inhibition of viral replication relative to HIV-1 3B; outline: as §1
[34] = tested on: Human immunodeficiency virus 1; assay: Antiviral activity against HIV-1 subtype H V022828 harboring NNRTI K101Q and V179I mutant infected in human MT4 cells assessed as inhibition of viral replication relative to HIV-1 3B; outline: as §1
[35] = tested on: Human immunodeficiency virus 1; assay: Antiviral activity against HIV-1 subtype CRF05_DF V022833 harboring NNRTI V179I mutant infected in human MT4 cells assessed as inhibition of viral replication relative to HIV-1 3B; outline: as §1
[36] = tested on: Human immunodeficiency virus 1; assay: Antiviral activity against HIV-1 subtype B V022813 infected in human MT4 cells assessed as inhibition of viral replication relative to HIV-1 3B; outline: as §1
[37] = tested on: Human immunodeficiency virus 1; assay: Antiviral activity against HIV-1 subtype C V022831 infected in human MT4 cells assessed as inhibition of viral replication relative to HIV-1 3B; outline: as §1
[38] = tested on: Human immunodeficiency virus 1; assay: Antiviral activity against HIV-1 subtype CRF02_AG V022825 infected in human MT4 cells assessed as inhibition of viral replication relative to HIV-1 3B; outline: as §1
[39] = tested on: Human immunodeficiency virus 1; assay: Antiviral activity against HIV-1 SM026 harboring NNTRI 103N and 181C mutant infected in human MT4 cells assessed as inhibition of viral replication relative to HIV-1 3B; outline: as §1

## CC(C)Nc1cccnc1N1CCN(C(=O)c2cc3cc(NS(C)(=O)=O)ccc3[nH]2)CC1 [DELAVIRDINE]
[1]
  Ratio IC50: 1.3
[2]
  Ratio IC50: 20
[3]
  Ratio IC50: 621
[4]
  Ratio IC50: 2.6
[5]
  Ratio IC50: 140
[6]
  Ratio IC50: 2.3
[7]
  Ratio IC50: 2
[8]
  Ratio IC50: 2
[9]
  Ratio IC50: 90
[10]
  Ratio IC50: 83
[11]
  Ratio IC50: 0.3
[12]
  Ratio IC50: 2.7
[13]
  Ratio IC50: 1.9
[14]
  Ratio IC50: 10
[15]
  Ratio IC50: 2.6
[16]
  Ratio IC50: 12
[17]
  Ratio IC50: 3.7
[18]
  Ratio IC50: 0.9
[19]
  Ratio IC50: 215
[20]
  Ratio IC50: 3.6
[21]
  Ratio IC50: 0.9
[22]
  Ratio IC50: 5.3
[23]
  Ratio IC50: 0.6
[24]
  Ratio IC50: 4.9
[25]
  Ratio IC50: 1.3
[26]
  Ratio IC50: 2.7
[27]
  Ratio IC50: 1.1
[28]
  Ratio IC50: 2.3
[29]
  Ratio IC50: 4.4
[30]
  Ratio IC50: 105
[31]
  Ratio IC50: 0.6
[32]
  Ratio IC50: 2.7
[33]
  Ratio IC50: 6
[34]
  Ratio IC50: 2
[35]
  Ratio IC50: 0.6
[36]
  Ratio IC50: 0.7
[37]
  Ratio IC50: 2.6
[38]
  Ratio IC50: 1.9
[39]
  Ratio IC50: 621
